Laboratory results taken from publication PMC5362249 (Biochemical pharmacology, 2016).

Experiments:
Mrp4 [1] = biological target: T1, Mrp4 (Mus musculus, UniProt E9Q236); assay: Effect of MK571 on tissue distribution of vaginally administered TFV; type: in vivo
T1 sequence (E9Q236 1-1325): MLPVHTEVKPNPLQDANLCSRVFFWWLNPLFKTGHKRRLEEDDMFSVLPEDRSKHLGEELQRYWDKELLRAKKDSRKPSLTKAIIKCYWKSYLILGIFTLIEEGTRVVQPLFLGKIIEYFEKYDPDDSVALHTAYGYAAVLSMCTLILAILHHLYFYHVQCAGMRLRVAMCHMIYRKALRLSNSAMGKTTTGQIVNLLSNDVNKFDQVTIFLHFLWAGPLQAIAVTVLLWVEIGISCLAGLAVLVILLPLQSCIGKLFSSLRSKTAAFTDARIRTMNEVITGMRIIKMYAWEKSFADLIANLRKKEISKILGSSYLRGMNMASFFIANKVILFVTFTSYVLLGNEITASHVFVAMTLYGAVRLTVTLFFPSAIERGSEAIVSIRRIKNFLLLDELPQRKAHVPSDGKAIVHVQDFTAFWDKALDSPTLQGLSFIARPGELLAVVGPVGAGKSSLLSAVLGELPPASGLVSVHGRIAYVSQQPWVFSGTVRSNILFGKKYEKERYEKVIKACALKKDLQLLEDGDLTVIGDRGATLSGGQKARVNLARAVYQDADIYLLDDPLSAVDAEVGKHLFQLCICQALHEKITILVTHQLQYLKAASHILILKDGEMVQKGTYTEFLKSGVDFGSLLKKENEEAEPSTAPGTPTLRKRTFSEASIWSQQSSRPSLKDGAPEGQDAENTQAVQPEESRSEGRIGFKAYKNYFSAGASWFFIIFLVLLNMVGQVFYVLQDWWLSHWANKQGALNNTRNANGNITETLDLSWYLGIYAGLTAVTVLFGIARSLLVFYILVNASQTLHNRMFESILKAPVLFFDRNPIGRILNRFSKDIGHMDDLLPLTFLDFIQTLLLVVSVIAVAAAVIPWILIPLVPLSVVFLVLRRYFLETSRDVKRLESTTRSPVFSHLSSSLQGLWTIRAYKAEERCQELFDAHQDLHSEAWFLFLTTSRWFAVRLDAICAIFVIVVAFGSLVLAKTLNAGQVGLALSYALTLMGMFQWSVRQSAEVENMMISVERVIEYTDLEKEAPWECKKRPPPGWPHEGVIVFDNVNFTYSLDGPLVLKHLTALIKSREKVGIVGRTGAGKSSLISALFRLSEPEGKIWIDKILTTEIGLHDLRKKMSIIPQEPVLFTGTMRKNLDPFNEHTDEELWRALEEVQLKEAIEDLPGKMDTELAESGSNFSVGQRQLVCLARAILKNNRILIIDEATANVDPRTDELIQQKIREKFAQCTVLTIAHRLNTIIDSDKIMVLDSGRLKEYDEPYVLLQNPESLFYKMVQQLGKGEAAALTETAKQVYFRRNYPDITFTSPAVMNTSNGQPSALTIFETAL
Summary of the method: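 Synchronized mice got IP saline or MK571 (100 μL, 7.5 mg/mL), then 20 μL vaginal gel 30 min later. Gel: 2.7% universal placebo (pH 4.4) with 3H-TFV plus unlabelled TFV, ±MK571. Ketamine/xylazine IP 5 min before gel. At 0.5 and 1 h: CVL (8 × 25 μL saline), plasma, tissues. Scintillation counting; total TFV from labelled:unlabelled ratio. 7–13 mice per point; ANOVA.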

Mrp4 [2] = biological target: T1, Mrp4; assay: Effect of MK571 on tissue distribution of IP-administered TFV; type: in vivo
Summary of the method: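 Synchronized mice received 100 μL saline or saline containing 7.5 mg/mL MK571 IP. 15 min later they received 100 μL 3H-TFV in saline IP (0.94 × 10−5 mmol/mL, 125 μCi/mL). At 1.5 h: CVL (3 × 20 μL saline), plasma and tissues. Samples were dissolved in Solvable overnight at 50 °C, decolorized with H2O2 (50 °C, 1 h), then counted by scintillation. Two groups compared by t-test.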

[3] = In vitro release of TFV from gels, Franz cell apparatus; type: physicochemical
Summary of the method: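 Gels containing TFV, with or without MK571, were placed in the donor chamber of a Franz cell with PBS in the acceptor chamber. Acceptor TFV concentration over time gave cumulative release (30 and 60 min) and Papp. Three gels per group, mean ± SD.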

[4] = biological target: glucocorticoid receptor (GR); conditions: agonist; approximate; cited from earlier work
NRs for estrogen = conditions: cited from earlier work
[5] = tested on: NRs for mineralocorticoids; conditions: cited from earlier work
P-gp (Abcb1a) = assay: Real-time RT-PCR of transporter mRNA in mouse tissues after exogenous hormones; type: in vivo; conditions: uterus and endocervix; Gapdh-normalized
Summary of the method: (§1)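 Tissues were taken from naturally cycling mice at estrus or diestrus (vaginal cytology staging) and from PMSG- or Depo-Provera-synchronized mice, 3–5 mice each. Real-time RT-PCR transporter mRNA was normalized to Gapdh by the 2−ΔCt method; Student's t-test between stages.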

P-gp (Abcb1b) = assay: as above; type: in vivo; conditions: uterus and ectocervix; Gapdh-normalized
Summary of the method: as §1

Bcrp (Abcg2) = assay: as above; type: in vivo; conditions: uterus; Gapdh-normalized
Summary of the method: as §1

Mrp4 (Abcc4) = assay: as above; type: in vivo; conditions: uterus, endocervix, and colorectum; Gapdh-normalized
Summary of the method: as §1

P-gp (Abcb1a/1b) protein = type: in vivo, mouse; conditions: endocervix, ectocervix, vagina
Summary of the method: (§2)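 Tissues came from natural estrus and diestrus mice (staged by vaginal cytology) and synchronized mice (estrus 24 h after PMSG; diestrus 7 days after first Depo-Provera), at least 3 mice each. Primary antibody dilutions: P-gp 1:15, Bcrp 1:25, Mrp4 1:15, overnight at 4 °C. Then biotinylated secondary (1:200, 30 min RT), ABC 30 min, AEC, hematoxylin. Non-immune IgG as negative control.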

Bcrp protein = type: in vivo, mouse; conditions: compared to the natural estrous stages
Summary of the method: as §2

Mrp4 protein = type: in vivo, mouse; conditions: endocervix, ectocervix, and vagina; vs natural estrous cycle
Summary of the method: as §2

[6] = MK571 incorporated into TFV gel vs control, 0.5 h post gel
[7] = MK571 incorporated into TFV gel vs control, 1.0 h

CN(C)C(=O)CCSC(SCCC(=O)O)c1cccc(/C=C/c2ccc3ccc(Cl)cc3n2)c1 (stereo not drawn) [MK571]
TFV concentrations in plasma, uterus, and colorectum (Mrp4 [1]; MK571 IP solution 30 min before vaginal TFV gel vs TFV gel only): only slightly increased or remained unchanged | TFV concentration in CVL and endocervix (Mrp4 [1]; [6]): remained unchanged | TFV concentration in mouse vaginal tissue (Mrp4 [1]; [6]): significantly higher | TFV concentration in plasma, uterus, ectocervix, and colorectum (Mrp4 [1]; [6]): slightly, but not significantly, increased | TFV CVL concentration (Mrp4 [1]; [7]): significantly decreased | TFV concentration in plasma and uterus (Mrp4 [1]; [7]): remained unchanged | TFV concentration in the colorectum (Mrp4 [1]; [7]): significantly increased | decrease in TFV concentration in endocervix, ectocervix, and vagina (Mrp4 [1]; [7]): not statistically significant | TFV concentration in CVL and vagina (Mrp4 [2]; MK571 IP 15 min before IP TFV, 1.5 h post-TFV, p = 0.04): increased | TFV colorectum/plasma ratio (Mrp4 [2]; MK571 IP co-administration, IP TFV, 1.5 h, p = 0.006): significantly increased | TFV vagina/plasma ratio (Mrp4 [2]; MK571 IP co-administration, IP TFV, 1.5 h, p = 0.03): significantly increased | permeability coefficient Papp of TFV, gel with vs without MK571 ([3]; Franz cell apparatus, acceptor chamber): almost identical | impact of MK571 incorporation into the gel on in vitro release profile of TFV ([3]; vs gel containing TFV alone, Franz cell, PBS acceptor): did not have any impact

CC(=O)O[C@]1(C(C)=O)CC[C@H]2[C@@H]3C[C@H](C)C4=CC(=O)CC[C@]4(C)[C@H]3CC[C@@]21C [MPA, medroxyprogesterone acetate]
EC50 [4]: ~10 nM | binding to nuclear receptor (NRs for estrogen): does not bind significantly | binding to nuclear receptor [5]: does not bind significantly

C[C@H](Cn1cnc2c(N)ncnc21)OCP(=O)(O)O [TFV, tenofovir]
TFV distribution compared to its plasma concentration (Mrp4 [2]; after IP administration, 1.5 h): preferentially distributed into cervicovaginal tissues and fluid

PMSG: exogenous hormone known to stimulate estrogen levels, used to synchronize mice into estrus
Abcb1a mRNA level compared to either stage of the natural cycle (P-gp (Abcb1a)): significantly altered | Abcb1b mRNA level compared to either stage of the natural cycle (P-gp (Abcb1b)): significantly altered | Bcrp mRNA level compared to either stage of the natural cycle (Bcrp (Abcg2)): significantly altered | Mrp4 mRNA level compared to either stage of the natural cycle (Mrp4 (Abcc4)): significantly altered | P-gp protein abundance or localization compared to natural estrous cycle (P-gp (Abcb1a/1b) protein): did not exert an obvious effect | Bcrp protein density in vaginal epithelium (Bcrp protein): appeared to decrease | epithelial and stromal abundance of Mrp4 protein (Mrp4 protein): decreased
